Activity calls are given as the source filed them. The calls are words filed in the database; no cut-off is given here.
Key:
Cannabinoid receptor 1 [1] = molecular target: Cannabinoid receptor 1 (Rattus norvegicus, UniProt P20272); experiment: Displacement of [3H]CP55940 from rat brain membrane CB1 receptor assessed as inhibition constant incubated for 1 hr by TopCount scintillation counting method; type: cell membranes
Method in brief: (§1)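 Competition binding against [³H]CP-55,940. CB1 from rat brain membranes; CB2 from membranes of HEK293 cells expressing mouse or human CB2. IC50 obtained by nonlinear regression and converted to Ki. Three independent experiments in triplicate; mean with SEM.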

Cannabinoid receptor 2 [2] = molecular target: Cannabinoid receptor 2 (Mus musculus, UniProt P47936); experiment: Displacement of [3H]CP55940 from mouse CB2 expressed in HEK293 cell membrane assessed as inhibition constant incubated for 1 hr by TopCount scintillation counting method; type: cell membranes; method in brief: as §1
Cannabinoid receptor 2 [3] = molecular target: T1, Cannabinoid receptor 2 (Homo sapiens, UniProt P34972); experiment: Displacement of [3H]CP55940 from human CB2 expressed in HEK293 cell membrane assessed as inhibition constant incubated for 1 hr by TopCount scintillation counting method; type: cell membranes; method in brief: as §1
[4] = molecular target: Cannabinoid receptor 1 (Rattus norvegicus) (UniProt P20272); experiment: Displacement of [3H]CP55940 from rat brain membrane CB1 assessed as reduction in maximum binding capacity at 4 nM incubated for 1 hr by TopCount scintillation counting method relative to control; type: cell membranes
Method in brief: (§2)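 Wash-resistant binding. […] Saturation binding used 25 μg protein, [³H]CP-55,940 at 0.5–23.8 nM and 4 μM unlabeled CP-55,940 for nonspecific binding, 1 h at 30 °C. Samples were filtered and counted by scintillation. Bmax came from one-site fits; % reduction was taken versus untreated control.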

Cannabinoid receptor 2 [5] = molecular target: T1, Cannabinoid receptor 2; experiment: Displacement of [3H]CP55940 from CB2 (unknown origin) assessed as reduction in maximum binding capacity at 4 nM incubated for 1 hr by TopCount scintillation counting method relative to control; method in brief: as §2
Cannabinoid receptor 1 [6] = molecular target: T2, Cannabinoid receptor 1 (Homo sapiens, UniProt P21554); experiment: Agonist activity at 3xHA tagged human CB1 receptor expressed in CHO-K1 cells assessed as reduction in forskolin-stimulated cAMP accumulation by measuring maximal efficacy incubated for 30 mins by cAMP assay relative to CP-55940; type: functional, cell-based; settings: filed as agonist
Method in brief: (§3)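 CHO-K1 cells stably expressing 3xHA-tagged CB1 or CB2, plated at 4000 cells/well in Opti-MEM with 1% FBS for 3 h at 37 °C. Cells cotreated with 25 μM RO-20-1724, 20 μM forskolin and agonist for 30 min at 37 °C, then lysed. cAMP read by HTRF (665/620 nm) after 1 h at room temperature in the dark. Data normalized to vehicle and 100 nM CP-55,940; three-parameter nonlinear regression; ≥4 experiments in duplicate.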

Cannabinoid receptor 2 [7] = molecular target: T1, Cannabinoid receptor 2; experiment: Agonist activity at 3xHA tagged human CB2 receptor expressed in CHO-K1 cells assessed as reduction in forskolin-stimulated cAMP accumulation by measuring maximal efficacy incubated for 30 mins by cAMP assay relative to CP-55940; type: functional, cell-based; settings: filed as agonist; method in brief: as §3
Cannabinoid receptor 1 [8] = molecular target: T2, Cannabinoid receptor 1; experiment: Agonist activity at 3xHA tagged human CB1 receptor expressed in CHO-K1 cells assessed as reduction in forskolin-stimulated cAMP accumulation incubated for 30 mins by cAMP assay; type: functional, cell-based
Cannabinoid receptor 2 [9] = molecular target: T1, Cannabinoid receptor 2; experiment: Agonist activity at 3xHA tagged human CB2 receptor expressed in CHO-K1 cells assessed as reduction in forskolin-stimulated cAMP accumulation incubated for 30 mins by cAMP assay; type: functional, cell-based
Mus musculus [10] = experiment: Induction of hypothermia in C57BL/6 mouse assessed as reduction in body temperature at 0.1 mg/kg, ip measured after 24 hrs; type: toxicity, organism-based; settings: in vivo
Mus musculus [11] = experiment: Antinociceptive activity in CD-1 mouse model of thermal-induced nociception assessed as maximum efficacy causing increase in tail withdrawal latency administered intraperitonially for 6 hrs by tail flick test; type: functional, organism-based; settings: dose 0.03-1 mg/kg
Method in brief: (§4)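 Male CD-1 mice, 25–30 g, n = 6/dose, each used once. Drug was dissolved in 2% DMSO, 4% Tween 80 and 4% propylene glycol, then diluted with saline, and given ip at 10 mL/kg. Tail immersed in a 52 °C water bath; latency recorded at baseline and at 20, 60, 180 and 360 min after injection. Results expressed as % maximum possible effect; ED50 given with 95% CI.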

Mus musculus [12] = experiment: Antinociceptive activity in CD-1 mouse model of thermal-induced nociception assessed as increase in tail withdrawal latency administered intraperitonially for 6 hrs by tail flick test; type: functional; settings: CD-1, ip; method in brief: as §4
Mus musculus [13] = experiment: Antinociceptive activity in CD-1 mouse model of thermal-induced nociception assessed as maximum efficacy causing increase in tail withdrawal latency at 0.03 to 1 mg/kg, ip measured 20 mins post-injection by tail flick test; type: functional, organism-based; settings: dose 0.03-1 mg/kg; method in brief: as §4
Mus musculus [14] = experiment: Antinociceptive activity in CD-1 mouse model of thermal-induced nociception assessed as maximum efficacy causing increase in tail withdrawal latency at 0.03 mg/kg, ip measured 60 mins post-injection by tail flick test; type: functional, organism-based; method in brief: as §4
[15] = Toxicity in C57BL/6 mouse assessed as reduction in locomotion at 0.1 to 1 mg/kg, ip measured after 20 mins; type: organism-based; settings: in vivo, dose 0.1-1 mg/kg
Method in brief: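 C57BL/6 mice, n = 6–7/treatment, given ip drug in 2% DMSO/1% Tween 80/saline at 0.1–1.0 mg/kg. Habituated to the apparatus in the morning. Placed in an infrared beam activity monitor 20 min after injection; ambulatory and horizontal counts recorded over 10 min.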

[16] = Toxicity in […] mouse assessed as reduction in gastrointestinal motility by measuring colonic expulsion at 0.1 mg/kg, ip measured after 20 to 220 mins; type: organism-based; settings: in vivo, time 20-220 min
Method in brief: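 Mice, n = 6–7/treatment, given vehicle (DMSO/Tween 80/saline 2:1:17) or 0.1 mg/kg ip. At 20, 120 and 220 min, under light isoflurane, a 2.5 mm glass bead was inserted 2 cm into the rectum. Time to bead expulsion was recorded.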

[17] = molecular target: Cannabinoid receptor 1 (Rattus norvegicus) (UniProt P20272); experiment: Displacement of [3H]CP55940 from rat brain membrane CB1 assessed as reduction in maximum binding capacity at 4 nM incubated for 1 hr followed by compound washout and measured after 60 to 180 mins by TopCount scintillation counting method; type: cell membranes; settings: filed as agonist

Chain of Cannabinoid receptor 1 (Rattus norvegicus, UniProt P20272) (P20272 whole entry): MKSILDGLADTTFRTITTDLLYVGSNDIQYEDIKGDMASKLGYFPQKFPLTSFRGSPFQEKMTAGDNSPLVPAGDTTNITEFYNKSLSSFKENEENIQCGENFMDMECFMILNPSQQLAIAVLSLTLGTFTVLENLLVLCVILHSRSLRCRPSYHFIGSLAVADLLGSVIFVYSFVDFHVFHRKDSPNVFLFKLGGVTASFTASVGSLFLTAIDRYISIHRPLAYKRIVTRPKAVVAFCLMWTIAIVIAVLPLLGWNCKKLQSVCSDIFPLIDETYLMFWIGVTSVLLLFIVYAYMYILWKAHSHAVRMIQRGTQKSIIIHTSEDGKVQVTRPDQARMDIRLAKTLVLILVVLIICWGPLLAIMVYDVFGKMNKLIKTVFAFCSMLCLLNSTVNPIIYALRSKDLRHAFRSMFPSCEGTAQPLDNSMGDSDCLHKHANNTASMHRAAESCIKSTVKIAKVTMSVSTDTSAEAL
Chain of Cannabinoid receptor 1 (Rattus norvegicus) (P20272 whole entry): as above
T1 sequence (P34972 whole entry): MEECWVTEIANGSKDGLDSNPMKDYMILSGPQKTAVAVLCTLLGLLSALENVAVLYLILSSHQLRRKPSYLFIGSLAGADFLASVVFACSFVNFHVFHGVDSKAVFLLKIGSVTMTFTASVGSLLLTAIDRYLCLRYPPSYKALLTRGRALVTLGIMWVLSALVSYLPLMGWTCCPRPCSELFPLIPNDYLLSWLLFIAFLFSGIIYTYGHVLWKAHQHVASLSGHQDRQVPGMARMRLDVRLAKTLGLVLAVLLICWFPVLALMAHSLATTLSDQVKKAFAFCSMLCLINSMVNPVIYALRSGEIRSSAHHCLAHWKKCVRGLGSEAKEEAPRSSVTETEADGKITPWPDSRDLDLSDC
Chain of Cannabinoid receptor 2 (Mus musculus, UniProt P47936) (P47936 whole entry): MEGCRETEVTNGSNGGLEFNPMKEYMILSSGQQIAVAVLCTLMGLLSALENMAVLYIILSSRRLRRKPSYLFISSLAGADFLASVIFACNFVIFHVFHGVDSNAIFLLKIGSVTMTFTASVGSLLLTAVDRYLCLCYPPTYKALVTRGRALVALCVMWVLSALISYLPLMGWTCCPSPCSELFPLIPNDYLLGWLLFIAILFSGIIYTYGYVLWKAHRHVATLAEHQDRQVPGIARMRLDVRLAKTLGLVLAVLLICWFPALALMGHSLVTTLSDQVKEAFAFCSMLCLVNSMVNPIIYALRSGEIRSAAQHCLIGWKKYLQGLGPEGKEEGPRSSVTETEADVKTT
T2 sequence (P21554 whole entry): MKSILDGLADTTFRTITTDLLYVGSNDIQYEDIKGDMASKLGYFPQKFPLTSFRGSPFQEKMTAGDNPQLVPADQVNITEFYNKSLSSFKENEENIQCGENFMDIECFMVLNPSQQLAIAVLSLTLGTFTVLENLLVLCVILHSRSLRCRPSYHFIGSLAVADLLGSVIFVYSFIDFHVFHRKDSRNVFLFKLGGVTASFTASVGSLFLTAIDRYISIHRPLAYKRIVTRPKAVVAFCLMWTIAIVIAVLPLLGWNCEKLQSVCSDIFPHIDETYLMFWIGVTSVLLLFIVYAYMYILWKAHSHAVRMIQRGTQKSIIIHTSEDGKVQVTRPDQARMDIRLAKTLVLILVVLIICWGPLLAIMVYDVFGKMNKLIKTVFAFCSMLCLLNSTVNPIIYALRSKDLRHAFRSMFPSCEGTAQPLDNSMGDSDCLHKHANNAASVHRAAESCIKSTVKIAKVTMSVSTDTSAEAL

Row | SMILES | Ki (Cannabinoid receptor 1 [1]) [nM] | Ki (Cannabinoid receptor 2 [2]) [nM] | Ki (Cannabinoid receptor 2 [3]) [nM] | Bmax ([4]; filed as agonist) [%] | Bmax (Cannabinoid receptor 2 [5]; filed as agonist) [%] | Emax (Cannabinoid receptor 1 [6]) [%] | Emax (Cannabinoid receptor 2 [7]) [%] | EC50 (Cannabinoid receptor 1 [8]) [nM] | EC50 (Cannabinoid receptor 2 [9]) [nM] | Bmax (Cannabinoid receptor 2 [5]) [%] | further results
1 | CC(C)(CCCCCCN=[N+]=[N-])c1cc(O)c2c(c1)OC(C)(C)[C@@H]1CC[C@@H](CO)C[C@@H]21 | 0.41 | 0.8 | 1.4 | 75 | 63 | 99 | 72 | 0.098 | 0.77 |  | 
2 | CC(C)(CCCCCCN=C=S)c1cc(O)c2c(c1)OC(C)(C)[C@@H]1CC[C@@H](CO)C[C@@H]21 | 0.39 | 0.8 | 3.15 | 65 | 75 | 96 | 107 | 5.8 | 5.5 |  | 
3 | CC1(C)Oc2cc(C3(CCCCCCCN=C=S)CCCC3)cc(O)c2[C@@H]2C[C@H](CN=C=S)CC[C@H]21 | 37.6 | 14.6 | 4.2 |  |  |  |  |  |  | 15 | Bmax [4]: 37%
4 | CC1(C)Oc2cc(C3(CCCCCCN=[N+]=[N-])CCCC3)cc(O)c2[C@@H]2C[C@H](CO)CC[C@H]21 | 0.4 | 0.8 | 0.8 | 87 | 65 |  |  |  |  |  | 
5 | CC1(C)Oc2cc(C3(CCCCCCCC#N)CCCC3)cc(O)c2[C@@H]2C[C@H](CN=[N+]=[N-])CC[C@H]21 | 0.3 | 1.4 | 0.3 |  |  |  |  |  |  |  | Activity [4]: inactive; Activity (Cannabinoid receptor 2 [5]): inactive
6 | CCCCCCC(C)(C)c1cc(O)c2c(c1)OC(C)(C)[C@@H]1CC[C@@H](CO)C[C@@H]21 | 3 |  | 2.1 |  |  |  |  |  |  |  | Activity [4]: inactive; Activity (Cannabinoid receptor 2 [5]): inactive
7 | CC(C)(CCCCCCC#N)c1cc(O)c2c(c1)OC(C)(C)[C@@H]1CC[C@@H](CO)C[C@@H]21 | 0.4 | 0.8 | 0.4 | 76 | 60 | 103 | 70 | 0.088 | 0.38 |  | Activity (Mus musculus [10]): Toxic; Activity (Mus musculus [11]): Dose-Dependent Effect; ED50 (Mus musculus [12]): 0.12 mg/kg; Activity (Mus musculus [13]): Active; Activity (Mus musculus [14]): inactive; Activity [15]: Toxic; Activity [16]: Toxic; Activity [17]: Active
8 | CC1(C)Oc2cc(C3(CCCCCCCC#N)CCCC3)cc(O)c2[C@@H]2C[C@H](CO)CC[C@H]21 | 0.5 | 0.9 | 0.4 | 60 | 40 |  |  |  |  |  | 
9 | CC1(C)Oc2cc(C3(CCCCCCCN=C=S)CCCC3)cc(O)c2[C@@H]2C[C@H](CO)CC[C@H]21 | 0.4 | 1.1 | 1 | 51 |  | 105 | 74 | 0.43 | 0.39 | 19 | 
10 | CC1(C)Oc2cc(C3(CCCCCCCN=[N+]=[N-])CCCC3)cc(O)c2[C@@H]2C[C@H](CN=[N+]=[N-])CC[C@H]21 | 0.7 | 1.2 | 1.5 |  |  |  |  |  |  | 21 | Bmax [4]: 28%
11 | CC1(C)Oc2cc(C3(CCCCCCCN=[N+]=[N-])CCCC3)cc(O)c2[C@@H]2C[C@H](CO)CC[C@H]21 | 0.5 | 1.6 | 1.5 | 48 |  |  |  |  |  | 37 | 
12 | CC1(C)Oc2cc(C3(CCCCCCN=C=S)CCCC3)cc(O)c2[C@@H]2C[C@H](CO)CC[C@H]21 | 1.1 | 0.9 | 1.3 |  |  | 104 | 57 | 0.52 | 2.7 | 34 | Bmax [4]: 39%
13 | CC1(C)Oc2cc(C3(CCCCCCC#N)CCCC3)cc(O)c2[C@@H]2C[C@H](CO)CC[C@H]21 | 0.8 | 1 | 1.4 | 68 | 45 | 112 | 61 | 0.31 | 0.96 |  | 
14 | CC1(C)Oc2cc(C3(CCCCCCCC#N)CCCC3)cc(O)c2[C@@H]2C[C@H](CN=C=S)CC[C@H]21 | 0.4 | 1.9 | 0.6 |  |  |  |  |  |  |  | Activity [4]: inactive; Activity (Cannabinoid receptor 2 [5]): inactive
